# In the library only some 3.8% were active in any assay of this set; here they are far more common.
# KCNK3 inh – human KCNK3 channel inhibitors, primary screen, CHO cells, FluxOR thallium flux, B-score; FluxOR fluorescence; active compounds read low; B-score at 10 µM; Potassium channel subfamily K member 3 (Homo sapiens), O14649; 0.84% of 340,000 active;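 active = B-score under library mean minus 4 SD, starting fluorescence ratio at most library mean plus 5 SD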;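 note: more negative B-score means stronger inhibition of thallium flux through KCNK3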
# hERG rescue – hERG rescue from dofetilide block, primary screen, cell-based, CHO-hERG, FluxOR thallium flux, dofetilide IC70. Voltage-gated inwardly rectifying potassium channel KCNH2 (Homo sapiens), Q12809. dofetilide IC70 present. activation (rescue from dofetilide block), less the hit threshold, % at 10 µM. 0.51% of 310,000 active. AID 1511, 2009;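 active = activation above the mean of controls blocked by dofetilide plus 5 SD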;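 note: thallium influx through hERG after potassium depolarization seen as dye fluorescence rise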
# KCNQ1 act – potentiators or activators of KCNQ1 channel, primary screen, cell-based, thallium flux, high-throughput; Potassium voltage-gated channel subfamily KQT member 1 (Homo sapiens), P51787; CHO-K1 KCNQ1, thallium flux FluxOR fluorescence; active compounds read high; B-score at 10 µM; 0.35% of 310,000 active; AID 2648, 2010;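 active = fluorescence ratio B-score, a plate-corrected score, at least three library SD, with initial intensity B-score within 5 SD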
#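 Medium – assay buffer, equal DMSO in all wells · Material – CHO-K1 cell line with stable KCNQ1 potassium channel expression · Signal – kinetic FluxOR thallium fluorescence, 10-s 1-Hz baseline, 110-s post-stimulus read · Compound – single concentration per compound, DMSO matched to controls · Schedule – 37 °C overnight plating, 90-min dark dye load, 20-min compound pretreatment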
# KCNK9 block – KCNK9 potassium channel inhibitors, primary screen, HEK293 cells, thallium flux. AID 488922, 2010. 1.2% of 310,000 active. FluxOR thallium flux fluorescence; active compounds read low. Potassium channel subfamily K member 9 (Homo sapiens), Q9NPC2. B-score at 10 µM;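 active = ratio B-score over 3 SD below the library mean, with starting fluorescence within 5 SD of its mean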;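 note: negative B-score means less thallium flux so channel inhibition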
# Target sequence (Q9NPC2 whole entry, looked up): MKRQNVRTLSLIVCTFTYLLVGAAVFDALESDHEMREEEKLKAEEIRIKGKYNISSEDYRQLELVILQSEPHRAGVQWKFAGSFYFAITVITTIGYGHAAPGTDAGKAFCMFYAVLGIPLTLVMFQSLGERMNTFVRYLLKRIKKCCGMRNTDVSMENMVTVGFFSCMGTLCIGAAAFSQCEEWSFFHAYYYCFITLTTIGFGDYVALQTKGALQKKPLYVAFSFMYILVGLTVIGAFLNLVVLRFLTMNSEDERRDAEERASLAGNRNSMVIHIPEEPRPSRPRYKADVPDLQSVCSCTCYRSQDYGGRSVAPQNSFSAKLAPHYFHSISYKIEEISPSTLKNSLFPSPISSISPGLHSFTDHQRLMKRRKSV
# Kir21 inh – inhibitors of mouse Kir2.1 inward-rectifier potassium channel; 0.85% of 310,000 active; B-score at 10 µM; HEK293-Kir2.1, FluxOR thallium flux fluorescence; active compounds read low;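 active = fluorescence ratio B-score at or below minus 3 SD of library scores, with starting-brightness B-score within 2 SD, cut at about -4.2 in these data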;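 note: channel flux triggered by added potassium and thallium sulfate stimulus; B-score of peak minus minimum fluorescence over baseline after thallium stimulus; more negative B-score means stronger Kir2.1 block with less thallium influx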
# KCNQ1 block – inhibitors of human KCNQ1 channel, primary screen, cell-based, thallium flux, high-throughput; Potassium voltage-gated channel subfamily KQT member 1 (Homo sapiens), P51787; CHO-K1 KCNQ1, FluxOR thallium flux fluorescence; active compounds read high; B-score at 10 µM; 1.3% of 310,000 active; AID 2642, 2010;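 active = compounds whose thallium flux B-score, printed positive for inhibition, exceeds three library SD while starting fluorescence stays within three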;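 note: channel opened by potassium depolarization with thallium stimulus after 20 min compound exposure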
# KCNK9 block conf – KCNK9 potassium channel inhibitors, confirmation, HEK293 cells, thallium flux, duplicate | 43% of 4,900 active | AID 492992, 2010 | FluxOR thallium flux fluorescence | shares compounds with KCNK9 block | inhibition, % at 10 µM;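 active = thallium signal inhibited by more than 5 SD of the compound-free buffer control wells, on both duplicate plates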;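 note: 0% = assay buffer control wells without compound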
# Kir21 sel – mouse Kir2.1 channel inhibition, confirmation, selectivity assay for KCNK9 modulator project, cell-based, HEK293, thallium flux | 4% of 4,900 active | AID 492993, 2010 | inhibition, % at 10 µM | shares compounds with KCNK9 block | Kir2.1 cells, FluxOR thallium flux fluorescence;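 active = thallium signal drop more than 5 SD beyond the mean of the no-compound control wells, seen in both duplicate plates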;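 note: signal is fluorescence rise after thallium addition divided by baseline fluorescence; plate controls were assay buffer only for no effect and full block by chlorpromazine control for full effect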
# HEK293 Tl ctr – thallium flux in non-induced HEK293 cells, confirmation, counter-screen for KCNK9 inhibitor project, cell-based, second counter screen, non-induced KCNK9-HEK293 | FluxOR thallium flux | 40% of 4,900 active | AID 492997, 2010 | shares compounds with KCNK9 block | inhibition, % at 10 µM;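 active = thallium signal drop beyond 5 SD of the untreated control mean, on both duplicate plates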;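 note: plate controls were buffer only IC0 wells for no effect and SID17386958 at its maximal inhibitory level for full effect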
# * = called active by the depositor; i = inactive; / = no result given.
SMILES,KCNK3 inh,hERG rescue,KCNQ1 act,KCNK9 block,Kir21 inh,KCNQ1 block,KCNK9 block conf,Kir21 sel,HEK293 Tl ctr
CN(C(=O)c1cc(COc2ccc(F)cc2Cl)on1)C1CCCc2ccccc21 (stereo not given),i,-9.1,i,i,0.03,i,i,i,24.0%*
COc1ccc(CN2CCN(S(=O)(=O)c3ccc(C)cc3)CC2)cc1Br,i,-12.2,i,i,-0.51,i,i,i,i
CCOc1ccccc1-n1c(SCC(=O)Nc2nccs2)nnc1-c1ccoc1C,i,-11.1,i,-8.7*,0.53,i,47.0%*,i,25.5%*
O=C(Nc1ccccc1-c1nnc(SCc2ccccc2Cl)o1)c1ccccc1,i,-7.8,i,i,0.77,i,i,i,i
O=S(=O)(Cc1cc(Sc2ccc(Cl)cc2)nc(-c2ccccc2)n1)c1ccccc1,i,-10.1,i,-8.46*,1.57,i,i,i,32.0%*
CC1=NN(C(N)=S)C(=O)C1N=Nc1cccc(Cl)c1C (stereo not given),i,-11.2,41*,i,0.2,i,i,i,i
C#CCNC(=O)C1=C[C@@H](c2ccc3c(c2)OCO3)C[C@@H](OCCCCO)O1,i,-6.5,i,i,-0.12,i,/,/,/
O=C(/C=C/c1ccccc1)NC(=S)Nc1ccc(N2CCOCC2)c(Cl)c1,i,-11.1,i,i,0.74,i,/,/,/
CN(C)CC/C=C1\c2cc(Cl)ccc2Sc2cc(F)c(F)cc21,i,-19.5,i,i,-4.22*,i,i,33.5%*,i
O=C(Nc1nc(-c2cc3ccccc3oc2=O)cs1)c1ccc(Br)o1,i,-2.8,i,-9.93*,0.44,i,26.5%*,i,i
CN(C)C(=O)CN1C(=O)C2CC=C(Cl)CC2C1=O (stereo not given),i,-10.0,i,i,0.69,i,/,/,/
Clc1ccc(OCCOCCN2CCCCC2)c(Br)c1,i,-13.8,i,i,-2.11,i,/,/,/
CN(C)S(=O)(=O)c1cc(NC(=O)COC(=O)c2ccc3c(c2)OCO3)ccc1Cl,i,/,/,/,/,/,/,/,/
COc1c(C)cc(C(=O)C2CCCN(C(=O)c3cc(C)n(C)n3)C2)cc1C (stereo not given),i,-1.2,i,i,-0.56,i,/,/,/
COc1ccc(CNC(=O)C[C@H]2C[C@H](C(=O)N3CCCCC3)[C@@]3(C)c4[nH]c5cc(CCC(=O)N(C)C)ccc5c4CCN3C2=O)cc1OC,i,/,/,/,/,/,/,/,/
CC(C)(C)c1cc(CN2CCN(CCO)CC2)cc(C(C)(C)C)c1O,i,-9.7,i,i,-0.16,i,/,/,/
CC1=C(C(=O)N2CCCC(N3CCN(c4cccc(Cl)c4)CC3)C2)OCCO1 (stereo not given),i,-8.5,i,i,-0.08,i,/,/,/
O=C(O)CSc1cc(NS(=O)(=O)c2ccc(Br)cc2)c2ccccc2c1O,i,-7.0,i,i,1.26,i,i,i,28.5%*
COc1cc(C(=O)NCC(=O)NNC(=O)CN(C)S(=O)(=O)c2ccc(Cl)cc2)cc(OC)c1OC,i,/,/,/,/,/,/,/,/
CC(C)c1ccccc1-n1c(SCc2cc(=O)oc3ccc4ccccc4c23)nnc1-c1cccnc1,i,-17.0,i,-11.2*,-1.69,i,49.5%*,i,i
